High-throughput results from PubChem BioAssay.
The list is not random: actives were taken first. Their share in the collection is about 1.7%.
Ecoli rRNA inh: inhibitors of bacterial rRNA selective over humanized ribosomes; E. coli WT GFP vs humanized-ribosome RFP mutants, fluorescence, 24 h; stronger effect = lower value; DMSO median 0, no signal -100; GFP signal change (wild-type ribosome), % (test concentration not listed); 1.6% of 350,000 active;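 active = significant combined selectivity score with lowered wild-type GFP, culture density cut under 30%, mutant RFP and density less affected; inactive = any of these conditions unmet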
CFTR F508del cor: correctors of CFTR F508del function in bronchial epithelial cells | activity (quench increase), % at 7.58 µM | CFBE cells, YFP halide quenching; stimulated with forskolin plus potentiator P3; % fluorescence drop versus neutral controls | 0.36% of 350,000 active;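 active = mean added fluorescence quench of at least 8% versus neutral control, with both replicates also reaching 8%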;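 also: cells transiently co-express mutant CFTR-F508del with the halide-sensitive YFP; corrector assay measuring rescue of mutant channel to the surface after 24 h compound exposure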
Cneo AK release: causes C. neoformans cell lysis; adenylate kinase release luminescence, 4 h; normalised: neutral wells 0, clomiphene wells 100; AID 651654; 0.2% of 360,000 active; lysis activity, % at 15 µM;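 active = mean lysis activity across replicates of at least 80%, whatever share of replicates individually reach that level; inactive = mean lysis activity below 80%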
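read-out = cell lysis signal | test system = log-phase Cryptococcus neoformans yeast cells | input = cells at 5 × 10^6 per mL | medium = fresh YPD growth medium | signal = luminescent adenylate kinase detection reagent | timing = 4 h at 37 °C static, read 1 h later | dosing = single dose | controls = Clomiphene as positive lysis control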
CaV13 ICDI inh: Disruptors of the CACNA1D IQ motif to Ca2+-dependent inactivation inhibitor domain association, primary screening, Förster resonance energy transfer in intact living …. inhibition, % at 12.3 µM. 0.098% of 340,000 active. HEK cells, CFP/YFP FRET ICDI-IQ, plate reader, 10 min; percent FRET-ratio fall versus neutral wells;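 active = mean replicate inhibition of at least 30% and at least 1% of replicates passing that level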
Of the large screens only hits and unclear results are named; the others gave an inactive call; ! = not active in a repeat.

CCCOC(=O)c1ccc(Oc2c(-c3ccc(O)cc3O)n[nH]c2C)cc1	none (no result: Ecoli rRNA inh, CFTR F508del cor)
CCOC(=O)C1=CN(Cc2cccc(I)c2)S(=O)(=O)N(C)C1C (stereo not drawn)	CFTR F508del cor 12.3
CCCN1C(=O)C(O)(C2COC(C)(C)CC2=O)c2ccccc21 (stereo not drawn)	none
O=C(COC(=O)CC12CC3CC(CC(C3)C1)C2)Nc1cccnc1Cl	Ecoli rRNA inh -24 (no result: Cneo AK release)
CC(C)NC(=O)Nc1ccc2c(c1)C(=O)N([C@@H](C)CO)C[C@@H](C)[C@@H](CN(C)C(=O)CCC(F)(F)F)OCCCC[C@H](C)O2	none (no result: CaV13 ICDI inh)
N#Cc1c(-c2ccccc2Cl)c2c([nH]c1=O)-c1ccccc1OC2	Ecoli rRNA inh -24
Cc1ccc(S(=O)(=O)CC(=O)c2cc(C)c(O)c(C)c2)cc1	Ecoli rRNA inh -24.0
CCCC#Cc1ccc2c(c1)O[C@H](CN(C)C)[C@H](C)CN([C@@H](C)CO)S2(=O)=O	none (no result: CaV13 ICDI inh)
Cc1ccc(C)c(-c2ccc(=O)n(Cc3c(F)cccc3Cl)n2)c1	none
CO/N=C\CC(=O)Nc1ccc(Cl)cc1Cl	CFTR F508del cor 10.7 (no result: Cneo AK release)
COc1cccc(/C=N\NC(=O)Cn2nnc3ccccc32)c1O	Ecoli rRNA inh -20 (no result: Cneo AK release)
C=CCOc1ccc(Br)cc1/C=C1\NC(=S)N(C(C)=O)C1=O	Ecoli rRNA inh -32
O=S(=O)(c1ccc(F)cc1)N1CCc2ccccc21	none
COCC#Cc1cnc2c(c1)C(=O)N([C@H](C)CO)C[C@@H](C)[C@H](CN(C)C(=O)C1CC1)O2	none (no result: CaV13 ICDI inh)
COCCCNC(=O)N1c2ccccc2Sc2ccccc21	none
O=C(CN1c2ccccc2Sc2ccccc21)N/N=C/c1ccccc1	none
Cc1cccc(NC(=O)c2cc(NC(=O)c3ccccc3)ccc2N2CCCCC2)c1	none (no result: Ecoli rRNA inh, CFTR F508del cor)
NC(=O)C1CC(=O)N(Cc2ccc3c(c2)OCO3)C(=Nc2ccccc2)S1 (stereo not drawn)	Ecoli rRNA inh -18
O=C(COc1ccc(Br)cc1)N/N=C1/SCC(=O)N1Cc1ccco1	Ecoli rRNA inh -23.4 (no result: Cneo AK release)
Cc1ccc(-n2ncc3c(SCc4ccccn4)ncnc32)c(C)c1	Ecoli rRNA inh -16 (no result: Cneo AK release)
C/C=C/c1cnc2c(c1)C(=O)N([C@H](C)CO)C[C@@H](C)[C@@H](CN(C)C(=O)C1CCCCC1)O2	Cneo AK release 95.1 (no result: CaV13 ICDI inh)
COc1ccc(C#Cc2ccc3c(c2)O[C@@H](CN(C)C(C)=O)[C@H](C)CN([C@H](C)CO)S3(=O)=O)cc1	none (no result: CaV13 ICDI inh)
Cc1ccc(S(=O)(=O)N(Cc2ccccc2)C(C)C)cc1	none
CC1CCC(C(C)C)C(OC(=O)Cn2c(-c3ccccc3)[n+](C)c3ccccc32)C1 (stereo not drawn)	Ecoli rRNA inh -51!
C[C@@H]1CN([C@H](C)CO)C(=O)Cc2cc(NC(=O)Nc3ccccc3)ccc2O[C@@H]1CN(C)C(=O)NC1CCCCC1	none (no result: CaV13 ICDI inh)
COCC(=O)N[C@@H]1C=C[C@@H](CC(=O)N2CCCCC2)O[C@H]1CO	none (no result: Ecoli rRNA inh, CaV13 ICDI inh)
COCC(=O)N(C)C[C@@H]1Oc2ncc(C#CCC3CCCC3)cc2C(=O)N([C@H](C)CO)C[C@H]1C	Cneo AK release 87.3 (no result: CaV13 ICDI inh)
O=C(CCl)N(c1ccc(Cl)cc1)c1c[nH]c2ccccc12	Ecoli rRNA inh -23 (no result: CFTR F508del cor, Cneo AK release)
COc1ccc(CC(=O)O/N=C(\N)c2ccccc2)cc1OC	Ecoli rRNA inh -22
COc1ccc(C(=O)NCc2cc(C)nc3ccccc23)cc1OC	none
CCC(=O)N1CC(=O)N2[C@H](CO)[C@H](c3ccc(C#CC(C)C)cc3)[C@@H]2C1	none (no result: CFTR F508del cor, Cneo AK release, CaV13 ICDI inh)
c1ccc(CCNc2ncnc3c2cnn3-c2ccccc2)cc1	Ecoli rRNA inh -52.9 (no result: CFTR F508del cor)
CC(CCCN(C)C)C(Cc1ccccc1)c1ccccc1 (stereo not drawn)	Ecoli rRNA inh -47
CCCN(CCC)c1nc(-c2ccccn2)nc2ccccc12	none
CC1CCN(C2=C(NS(=O)(=O)c3ccccc3)C(=O)c3ccccc3C2=O)CC1	Ecoli rRNA inh -24 (no result: Cneo AK release)
